Source: PubChem (several laboratories)
Most compounds without a hit are left out; they make up all but 3.3% or so of the library.
ABCB6 inh MLPCN = ABCB6 transporter inhibitors, primary screen, K562-ABCB6 cells, flow cytometry, MLPCN library; fluorescence ratio to DMSO, % at 10 µM; K562-ABCB6 porphyrin accumulation, 1 h; stronger effect = lower value; 0.19% of 360,000 active; ATP-binding cassette sub-family B member 6 (Homo sapiens), Q9NP58; AID 602162, 2011;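 active means fluorescence ratio to DMSO below 75%, the collection mean minus 3 SD; inconclusive means too few cells collected in the well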;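 further: signal is porphyrin accumulated inside mitochondria; 100% equals median channel fluorescence of DMSO control wells; lower ratio means ABCB6 inhibition with less porphyrin fluorescence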
Target sequence (Q9NP58 whole entry, looked up): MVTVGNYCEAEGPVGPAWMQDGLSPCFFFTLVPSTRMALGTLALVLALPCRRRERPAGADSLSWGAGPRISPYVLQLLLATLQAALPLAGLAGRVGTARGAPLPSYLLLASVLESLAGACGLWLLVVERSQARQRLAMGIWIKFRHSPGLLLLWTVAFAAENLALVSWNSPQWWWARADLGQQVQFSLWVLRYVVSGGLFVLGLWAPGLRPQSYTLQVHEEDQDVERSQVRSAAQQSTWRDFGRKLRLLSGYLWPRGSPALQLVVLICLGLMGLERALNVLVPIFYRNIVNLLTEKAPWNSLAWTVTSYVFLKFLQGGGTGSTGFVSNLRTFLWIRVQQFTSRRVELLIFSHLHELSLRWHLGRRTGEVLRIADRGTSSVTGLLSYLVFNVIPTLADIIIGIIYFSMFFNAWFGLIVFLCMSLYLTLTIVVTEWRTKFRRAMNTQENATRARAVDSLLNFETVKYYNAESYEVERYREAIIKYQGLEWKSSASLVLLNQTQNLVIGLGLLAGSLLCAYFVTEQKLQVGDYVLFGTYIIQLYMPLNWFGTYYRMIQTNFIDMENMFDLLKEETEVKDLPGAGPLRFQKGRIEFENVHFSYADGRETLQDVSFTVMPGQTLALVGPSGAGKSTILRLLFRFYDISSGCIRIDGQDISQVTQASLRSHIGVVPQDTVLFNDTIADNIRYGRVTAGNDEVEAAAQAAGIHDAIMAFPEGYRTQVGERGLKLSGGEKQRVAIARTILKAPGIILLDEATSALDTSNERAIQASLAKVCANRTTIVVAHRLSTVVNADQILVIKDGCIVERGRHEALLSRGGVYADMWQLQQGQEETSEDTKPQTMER
Myeloid diff 2 = induction of myeloid progenitor differentiation, primary screen, cell-based, flow cytometry, MLPCN library | ER-HoxA9 myeloid progenitors, lysozyme-GFP differentiation | calls only at 10 µM | 1% of 360,000 active | AID 624256, 2012;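 active means normalized GFP-positive differentiation at or above the plate's own cutoff, the solvent-only control mean plus 3 SD; inconclusive means no clear call, values can overlap the other calls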;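 further: cells exposed to compound for four days before flow analysis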
Arr AP2 block = inhibitors of beta-arrestin/AP2 binding, primary screen, biochemical, GPCR trafficking, flow cytometry | inhibition, % at 10 µM | FITC-arrestin peptide / GST-AP2 beads; AP2 beta2 appendage carries R879A mutation | 0.31% of 340,000 active | beta-arrestin 1 C-terminal peptide binding to AP2 beta2-adaptin appendage (human);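 active means inhibition above a set limit, near 3 SD of compounds lacking own fluorescence, cut at about 54% in these data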;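 further: plate controls were DMSO wells for no effect and 5 µM unlabelled arrestin peptide for full effect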
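System: GST-tagged AP2 beta2-adaptin appendage (R879A) on 4 µm glutathione beads / Reagent: FITC-arrestin peptide, 50 nM / Detection: HyperCyt-sampled flow cytometry, FL1 channel, ex 488/em 535 nm / Timing: 12 min plus 1 h, RT / Buffer or medium: PBS plus Tween 20 (0.05%) and BSA (0.1%)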
NRP1-CendR mod = modulators of CendR peptide binding to NRP-1, primary screen, biochemical, fluorescence polarization, uHTS. AID 602438, 2012. Neuropilin-1 (Homo sapiens), O14786. 0.85% of 360,000 active. inhibition, % at 25 µM. FAM-RPARPAR peptide binding to NRP-1;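 active means inhibition or corrected inhibition above about 18%, plus a signal ratio from 0.5 to 1.5, limit read from the data, passing the limit was not always enough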
Granule exo inh = LAMP-1 surface exposure blockers, TALL-104 cells – cell-based, flow cytometry, MLPCN library, primary screen | TALL-104 LAMP-1 surface exposure; cells stimulated with thapsigargin and PMA | inhibition, % at 10 µM | 0.66% of 360,000 active | AID 651702, 2012;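 active means inhibition above about 55%, limit read from the data; inconclusive means no clear call, values can overlap the other calls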
ATG4B inh = ATG4B protease inhibitors, primary screen, biochemical, fluorescence, uHTS; AID 504462, 2011; 0.51% of 340,000 active; ATG4B cleavage of LC3-PLA2, NBD-HPC fluorescence, 1 h; inhibition, % at 8.33 µM; in the data active means inhibition above about 40%
Active calls of the source: *; i = inactive; ? = inconclusive; nt = no result given; + = active, no number.

SMILES	ABCB6 inh MLPCN	Myeloid diff 2	Arr AP2 block	NRP1-CendR mod	Granule exo inh	ATG4B inh
Oc1ccccc1C=NCCN1CCN(CCN=Cc2ccccc2O)C1c1ccccc1O (stereo unspecified)	99.0	i	-16.8	22.1*	-1.9	3.1
Cc1ccc2nc(/C(C#N)=C/c3ccc(O)c(O)c3)[nH]c2c1	139.0	+	7.8	-196.7	4.8	-14.6
NC(=O)C1CCN(CC(=O)Nc2nccs2)CC1	97.0	i	5.0	0.3	2.5	0.9
C[C@H]1CN=C(N(C)C)N1CCC1CCCCC1	90.0	i	0.2	29.6*	-2.5	-15.8
O=C(Nc1ccccc1)c1nnsc1S(=O)c1ccc(Cl)cc1 (stereo unspecified)	101.0	?	-1.7	2.5	60.3*	-4.9
COc1ccccc1OCCNc1nc2c(c(=O)n(C)c(=O)n2C)n1C	90.0	i	-5.5	4.6	-0.8	-9.8
COC1=C(Br)C(=O)c2nc(C)ccc2C1=O	113.0	i	nt	19.1	98.5*	nt
CCCCNc1nc2ccccc2n1CC(=O)Nc1c(C)cccc1CC	97.0	i	4.8	-6.2	-1.7	8.0
O=C(Nc1cccc(Br)c1)c1ccc(CSc2ccccc2)cc1	102.0	i	7.5	39.9*	-6.4	18.3
CS(=O)(=O)c1ncc(Cl)c(C(=O)Nc2ccc(OC(F)F)cc2)n1	85.0	?	3.6	-4.5	6.6	3.0
O=C1CC(=C(c2ccccc2)c2ccccc2)C(=O)N1CCCCN1CCN(c2ccccc2)CC1	108.0	i	1.7	-0.7	58.5*	6.7
C[C@H](NC(=O)c1[nH]cnc1C(=O)Nc1ccc(Cl)cc1)c1ccccc1	90.0	i	7.0	37.0*	-14.7	-21.0
Cc1cc(-c2nnc(CCC(=O)NC(C)c3ccc(F)cc3)o2)no1 (stereo unspecified)	96.0	i	12.9	-24.4	2.9	1.8
CCCCOCCCNC(=O)C[C@@H]1C[C@@]2(C(=O)OC)CC(C)(C)CC=C2N(Cc2ccccc2)C1=O	nt	i	nt	1.9	-3.1	nt
C[C@H](CO)N1C[C@H](C)[C@@H](CN(C)C(=O)Nc2ccc(C(F)(F)F)cc2)Oc2c(NS(=O)(=O)c3ccccc3)cccc2C1=O	100.0	i	1.9	36.2*	-4.6	-4.4
COc1ccc(N=CC2=C(O)c3ccccc3C2=O)cc1	89.0	i	-3.2	-6.2	0.5	-1.2
CC(=O)N1CC[n+]2c(-c3ccc(Cl)cc3Cl)csc21	105.0	i	-11.1	5.4	7.7	2.2
Cc1[nH]c2ccccc2c1/C=N/NC(=S)NC(C)C	96.0	+	15.9	-72.3	-6.1	-9.7
C[C@H](CO)N1C[C@H](C)[C@@H](CN(C)S(=O)(=O)c2ccccc2C#N)OCc2cn(nn2)CCCC1=O	90.0	i	nt	7.9	-4.9	nt
O=C(CSc1cccc2cccnc12)N/N=C/c1cccc(O)c1	101.0	i	12.6	-8.8	0.8	-13.8
O=C(C[n+]1cc(-c2ccc(Cl)cc2)n2c1CCC2)N1c2ccccc2Sc2ccccc21	99.0	i	2.0	-7.7	-1.4	1.0
CC1CCCC(NC(=O)CSc2cccc[n+]2[O-])C1C (stereo unspecified)	99.0	i	-20.2	13.6	0.2	-1.1
Cc1ccc(NC(=O)CSc2ccc(C(N)=O)cc2[N+](=O)[O-])cc1C	98.0	i	7.7	10.7	-2.1	-5.3
Cc1cc(NS(=O)(=O)c2ccc(NC(=O)CCCC(=O)O)cc2)nc(C)n1	100.0	i	-1.8	45.2*	1.2	1.4
CCCOc1ccc(N2C(=O)CC(N3CCN(CCN=CC4C(=O)CC(C)(C)CC4=O)CC3)C2=O)cc1 (stereo unspecified)	100.0	i	-2.2	24.9*	-0.1	-8.0
SMILES	ABCB6 inh MLPCN	Myeloid diff 2	Arr AP2 block	NRP1-CendR mod	Granule exo inh	ATG4B inh
Cn1c(=O)oc2cc(S(=O)(=O)NCC3CCCO3)ccc21 (stereo unspecified)	108.0	+	-6.0	-39.9	2.8	-4.2
COC(=O)c1ccc2c(=O)n(-c3ccc(OC)cc3)c(=S)[nH]c2c1	i	+	-11.0	-11.2	4.7	-0.8
Cc1ccc(S(=O)(=O)N2CCN(C(=O)C3CCN(c4ncnc5sc(C)c(C)c45)CC3)CC2)c(C)c1	64.0*	i	-5.8	24.3	-4.4	-1.6
CC1CCCCC1NC(=O)CN1CCN(S(=O)(=O)c2ccc(Br)s2)CC1 (stereo unspecified)	95.0	i	19.0	0.3	-2.2	-3.0
COc1ccc(CN(CCCN2CCOCC2)C(=O)Nc2cccc(Cl)c2)cc1OC	95.0	i	2.5	26.7*	-3.3	2.0
CC(=O)c1ccc(OCC(=O)Nc2nnc(C3CC3)s2)cc1	100.0	i	nt	29.0*	-13.7	nt
C=CCN1C=C2C(=O)C(C)(OC(=O)c3cnc4ccccc4n3)C(=O)C=C2C=C1/C=C/COC (stereo unspecified)	96.0	i	12.2	31.4*	28.7	0.2
Cc1c(C(=O)OCC[N+]2(C)CCCCC2)oc2ccccc12	103.0	i	-8.5	47.8*	-3.5	-0.9
N#CCCN(C(=O)CN1CCN(S(=O)(=O)c2ccc3c(c2)OCCO3)CC1)c1ccc(F)cc1	94.0	i	22.3	-0.9	2.2	-9.8
Cc1cc(C)c(S(=O)(=O)Nc2cccc(-n3cnnn3)c2)c(C)c1	97.0	i	-11.2	-5.8	31.6	-10.8
N/C(=N\N=C/c1ccc(F)cc1)N/N=C\c1ccc(F)cc1	102.0	i	-9.6	7.9	60.7*	-7.6
C=CCOc1ccccc1CN(C(=O)CCl)c1ccc2c(c1)OCO2	88.0	+	-3.2	10.8	19.7	14.9
CCOC(=O)C1CN(S(=O)(=O)c2cc(OC)ccc2OC)C1	97.0	i	-13.0	9.6	2.5	-7.0
COC(=O)C1=C(C)NC(=O)/C1=C\c1cc(C)n(-c2ccc(F)cc2)c1C	97.0	i	-0.6	-29.2	103.9*	-12.6
O=C(O)CC1(CC(=O)Nc2ccccc2Br)CCCC1	97.0	i	12.2	-7.9	-0.6	2.9
COc1ccc(C(=O)Cn2nnc(-c3ccccc3NC(=O)C3CC3)n2)cc1	89.0	i	7.6	33.2*	8.5	1.8
CS(=O)(=O)c1ccccc1-c1nnc(NC(=O)c2ccc3ncsc3c2)o1	102.0	i	0.5	-8.2	-1.0	-3.7
CCc1ccc(/C(C)=N\Nc2ccc([N+](=O)[O-])cc2)cc1	119.0	+	16.2	-30.8	-2.3	-11.6
COc1ccc(N2CCN(C(c3cccs3)C(C)NC(=O)C(=O)N3CCCCC3)CC2)cc1 (stereo unspecified)	93.0	i	-0.7	-8.4	-1.5	1.8
O=C(NCc1ccco1)Nc1ccc2snnc2c1	109.0	nt	2.4	40.1*	-3.2	3.6
CCCCNC(=O)COC(=O)CCC(=O)c1ccc(Cl)cc1	97.0	i	13.3	23.4	4.0	-21.6
